The results in this text go back to ChEMBL document CHEMBL4480404, “Discovery of Lipophilic Bisphosphonates That Target Bacterial Cell Wall and Quinone Biosynthesis” (J Med Chem, 2019).

Values after ≈ are worked out from the molar mass of the structure shown. A value given as a limit tells only on which side of the number the result lay.

Data set [1] is described as follows: Growth inhibition of HEK293 cells after 24 hrs by MTT assay. Type of data set: cell-based. As to conditions: human, read-out: ED50. The essentials:
(§1)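 HEK293 cells in DMEM (4.5 g/L glucose) with 10% FBS and 1% penicillin-streptomycin, seeded at 10⁵ cells/mL. Inhibitor from 10 mM stock diluted threefold across 10 wells; 37 °C for 24 or 96 h.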
(In general: Formazan colour is commonly taken as a measure of viable cells.)

In data set [2] the test system is Bacillus subtilis. Put plainly: Antibacterial activity against Bacillus subtilis (Ehrenberg) Cohn ATCC 6051 in presence of 10% fetal bovine serum after 12 hrs. Type of data set: functional. The following applies: (Ehrenberg) Cohn ATCC 6051, 12 h, read-out: ED50 (the source's name). The essentials: (§2)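 Log-phase B. subtilis diluted 500-fold into LB containing 0%, 4% or 10% fetal bovine serum. Inhibitor threefold serially diluted across 12 wells from a 100 µM–1 mM start; incubated 12 h at 37 °C with 200 rpm shaking; growth inhibition by OD600.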

The nature of data set [3]: Lipophilicity, log D of the compound at pH 7.4. Type of data set: physicochemical. As to conditions: buffer.
In data set [4] the test system is Bacillus subtilis. Put plainly: Antibacterial activity against Bacillus subtilis (Ehrenberg) Cohn ATCC 6051 in absence of fetal bovine serum after 12 hrs. Type of data set: functional. The following applies: (Ehrenberg) Cohn ATCC 6051, 12 h, read-out: ED50 (the source's name). The essentials:
as §2

Data set [5] concerns Staphylococcus aureus. Put plainly: Antibacterial activity against Staphylococcus aureus Newman after 12 hrs. In kind it is functional. As to conditions: read-out: ED50 (the source's name). In outline: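 Log-phase S. aureus culture in tryptic soy broth (OD600 ~0.3, then diluted 500-fold). Inhibitors two-fold serially diluted across 12 wells from a 100 µM–1 mM start; 37 °C, 200 rpm, 12 h; OD600 read for growth inhibition.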

The test system of data set [6] is Bacillus anthracis. Put plainly: Antibacterial activity against Bacillus anthracis Sterne after 12 hrs. As to conditions: read-out: ED50 (the source's name). Type of data set: functional.
In data set [7] the test system is Mycolicibacterium smegmatis. Nature of the data set: Antibacterial activity against Mycobacterium smegmatis MC2 155 ATCC 700084 after 48 hrs. Type of data set: functional. The following applies: MC2 155 ATCC 700084, 48 h, read-out: ED50 (the source's name). In outline:
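Culture grown 36–48 h, diluted 1000-fold in Middlebrook 7H9 with 10% ADC, 0.5% glycerol, 0.05% Tween 80; inhibitors started at 100 µM–1 mM, threefold serial dilution across 10 wells; 37 °C, 200 rpm, 48 h; OD600 read-out.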

In data set [8] the test system is Bacillus subtilis. Put plainly: Antibacterial activity against Bacillus subtilis (Ehrenberg) Cohn ATCC 6051 after 12 hrs. In kind it is functional. The following applies: (Ehrenberg) Cohn ATCC 6051, 12 h, read-out: ED50 (the source's name). The essentials:
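Log-phase LB culture (grown to OD600 ~0.3, then diluted 500-fold) exposed to two-fold serial dilutions of inhibitor starting at 100 µM–1 mM across 12 wells; 37 °C, 200 rpm shaking, 12 h. OD600 read and ED50 fitted; duplicate or triplicate.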

Data set [9] has as its system Candida albicans. Nature of the data set: microbe, parasite or virus in culture. Type of data set: functional. The following applies: CAI-4, 12 h, read-out: ED50 (the source's name).
Data set [10] can be described thus: Binding affinity to Staphylococcus aureus HepPPS.
A short description of data set [11]: Growth inhibition of HEK293 cells after 96 hrs by MTT assay. As to conditions: human, read-out: ED50. In kind it is cell-based. In outline: as §1

Regarding `CCCCCCCCCCCc1ccc[n+](CC(P(=O)([O-])O)P(=O)(O)O)c1` (stereo not drawn), the GI50 at 24 h in data set [1] stood at 220 µM. Moreover, the EC50 in data set [2] is 2 µg/mL. In data set [3], the logD – broadly, the decadic logarithm of the distribution of all forms, ionised or not, between an organic phase and buffer at a given pH – was -4.07.

For `CC(C)CCCC(C)CCCc1ccc[n+](CC(P(=O)([O-])O)P(=O)(O)O)c1` (stereo not drawn), the EC50 in data set [4] was 2.4 µg/mL (≈ 5.7 µM); in [2] it was 1.7 µg/mL. The GI50 at 24 h in data set [1] is 460 µM. This compound also returned a logD in data set [3] of -4.71.

For `CCCCCCCCOc1cccc(C(=O)Nc2ccc(F)cc2C(=O)O)c1`, the EC50 is 3 to 8 µg/mL in [5]; 3 to 8 µg/mL in [6]; 3 to 8 µg/mL in data set [7]; 3 to 8 µg/mL in [8]; over 50 µg/mL in data set [9].

For `CCCCCCCCCCCCCc1ccc[n+](CC(P(=O)([O-])O)P(=O)(O)O)c1` (stereo not drawn), the GI50 at 24 h in data set [1] is 48 µM. Further, in data set [3] (read-out: logD), the logD is -3.65.

In the case of `CC(C)CCCC(C)CCc1csc(NCC(P(=O)(O)O)P(=O)(O)O)n1` (stereo not drawn), the logD in [3] (read-out: logD) was -2.36.

As to `CC(C)=CCC/C(C)=C/CC/C(C)=C/COP(=O)(O)OP(=O)(O)O` [FARNESYL DIPHOSPHATE], binding in [10] was put at a Kd of 35 µM.

Consider `CC(C)CCCC(C)CCCc1cc[n+](CC(P(=O)([O-])O)P(=O)(O)O)cc1` (stereo not drawn), for which the EC50 was 2.3 µg/mL (≈ 5.46 µM) in data set [4] and 78 µg/mL in [2]. The GI50 at 96 h in [11] is over 1000 µM. The GI50 at 24 h in [1] came out at 700 µM. The same compound registered a logD in data set [3] of -4.71.

As for `CC(C)CCCC(C)CCCn1cc[n+](CC(P(=O)([O-])O)P(=O)(O)O)c1` (stereo not drawn), the GI50 at 24 h in data set [1] came out at 440 µM. In [3], this compound showed a logD of -5.65.

`CC(C)CCCC(C)CCCc1cccc(NCC(P(=O)(O)O)P(=O)(O)O)n1` (stereo not drawn): the EC50 turned out to be 73 µM in data set [5], 6.9 µM in [6], 210 µM in data set [7] and 60 µM in data set [8]. Besides, the GI50 at 24 h in data set [1] came out at 1100 µM. Moreover, in data set [3] (read-out: logD), the logD was -2.

Turning to `CC(C)CCCC(C)CCOc1cccc(NCC(P(=O)(O)O)P(=O)(O)O)n1` (stereo not drawn), in data set [3] (read-out: logD), the pH-dependent lipophilicity (logD) is -2.24.

As for `CC(C)CCCC(C)CCOc1cc(NCC(P(=O)(O)O)P(=O)(O)O)ccn1` (stereo not drawn), the GI50 at 24 h in [1] came to 1200 µM. Further, the logD in [3] (read-out: logD) was -3.1.

Take `CC(C)CCCC(C)CCNc1ccc[n+](CC(P(=O)([O-])O)P(=O)(O)O)c1` (stereo not drawn): the GI50 at 24 h in [1] is 440 µM.

With `CC(C)CCCC(C)CCc1cnc(NCC(P(=O)(O)O)P(=O)(O)O)s1` (stereo not drawn), in data set [3] (read-out: logD), the logD was -2.12.

For `CC(C)CCCC(C)CCOc1ccnc(NC(P(=O)(O)O)P(=O)(O)O)c1` (stereo not drawn), the GI50 at 24 h in data set [1] came out at 1300 µM. Moreover, the log distribution coefficient (logD) in [3] (read-out: logD) is -1.63.

As for `CC(C)CCCC(C)CCSc1cc[n+](CC(P(=O)([O-])O)P(=O)(O)O)cc1` (stereo not drawn), in data set [1], the GI50 at 24 h amounted to 1000 µM. The same compound registered a logD in data set [3] of -5.08.
